Data taken from ChEMBL document CHEMBL3297702, “Improving photodynamic inactivation of bacteria in dentistry: highly effective and fast killing of oral key pathogens with novel tooth-colored type-II photosensitizers” (J Med Chem, 2014).
The source made the active and inactive calls. No cut-off for these calls is given here.

Tests used:
[1] = test system: Streptococcus mutans; test: Photodynamic inactivation of Streptococcus mutans ATCC 25175 assessed as reduction of log10 CFU at 100 uM incubated prior to irradiation with 150 j/cm'2 for 120 secs measured after 48 hrs by agar plating method (reference value: <1 no unit); type: functional
[2] = test system: Streptococcus mutans; test: Photodynamic inactivation of Streptococcus mutans ATCC 25175 assessed as reduction of log10 CFU at 5 uM incubated prior to irradiation with 50 j/cm'2 for 40 secs measured after 48 hrs by agar plating method (reference value: <1 no unit); type: functional
[3] = test system: Enterococcus faecalis; test: Photodynamic inactivation of Enterococcus faecalis ATCC 29212 assessed as reduction of log10 CFU at 1 to 250 uM preincubated for 10 secs followed by irradiation with 25 j/cm'2 for 20 secs measured after 24 hrs by agar plating method; type: functional, organism-based
Summary of the method: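 E. faecalis ATCC 29212, aerobic overnight BHI culture at 37 °C, was harvested at stationary phase and suspended in PBS at 10^7–10^8 bacteria/mL. It was mixed 1:1 with PS to 0–250 µM final, held 10 s, then illuminated (1260 ± 50 mW/cm2) or kept dark. Dilutions were plated on Mueller-Hinton agar, aerobic 37 °C 24 h, CFU counted. Medians of three independent triplicate experiments, referred to untreated controls.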

[4] = test system: Aggregatibacter actinomycetemcomitans; test: Photodynamic inactivation of Aggregatibacter actinomycetemcomitans ATCC 43718 assessed as reduction of log10 CFU at 1 uM incubated prior to irradiation with 25 j/cm'2 for 20 secs measured after 48 hrs by agar plating method relative to control; type: functional, Y4
Summary of the method: (§1)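 A. actinomycetemcomitans ATCC 43718 cultured overnight in BHI broth under anaerobic conditions, 37 °C with shaking. Stationary-phase cells were spun down, taken up in PBS to 10^7–10^8/mL, and combined 1:1 with PS (final 0–250 µM) or water. After 10 s they were irradiated at 1260 ± 50 mW/cm2 or kept dark. Serial dilutions went onto BHI agar, incubated anaerobically at 37 °C for 48 h, and CFU were scored. Results are medians from 3 experiments × triplicate versus untreated controls.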

[5] = test system: Actinomyces naeslundii; test: Photodynamic inactivation of Actinomyces naeslundii T14V assessed as reduction of log10 CFU at 100 uM incubated prior to irradiation with 50 j/cm'2 for 40 secs measured after 48 hrs by agar plating method (reference value: <1 no unit); type: functional
Summary of the method: (§2)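 A. naeslundii T14V grown overnight at 37 °C, shaken, aerobically in BHI broth. Harvested at stationary phase, resuspended in PBS to 10^7–10^8 bacteria/mL (OD600). Mixed 1:1 with PS (final 0–250 µM) or water, 10 s incubation, then blue photopolymerizer light (1260 ± 50 mW/cm2) or dark. Tenfold dilutions plated on blood agar, aerobic 37 °C 48 h, CFU counted; medians of three independent experiments in triplicate.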

[6] = test system: Aggregatibacter actinomycetemcomitans; test: Photodynamic inactivation of Aggregatibacter actinomycetemcomitans ATCC 43718 assessed as reduction of log10 CFU at 100 uM incubated prior to irradiation with 25 j/cm'2 for 20 secs measured after 48 hrs by agar plating method relative to control; type: functional, Y4; summary of the method: as §1
[7] = test system: Streptococcus mutans; test: Photodynamic inactivation of Streptococcus mutans ATCC 25175 assessed as reduction of log10 CFU at 5 uM incubated prior to irradiation with 150 j/cm'2 for 120 secs measured after 48 hrs by agar plating method (reference value: <1 no unit); type: functional
[8] = test system: Aggregatibacter actinomycetemcomitans; test: Photodynamic inactivation of Aggregatibacter actinomycetemcomitans ATCC 43718 assessed as reduction of log10 CFU at 1 uM incubated prior to irradiation with 50 j/cm'2 for 40 secs measured after 48 hrs by agar plating method (reference value: <1 no unit); type: functional, Y4; summary of the method: as §1
[9] = test system: Streptococcus mutans; test: Photodynamic inactivation of Streptococcus mutans ATCC 25175 assessed as reduction of log10 CFU at 1 uM incubated prior to irradiation with 25 j/cm'2 for 20 secs measured after 48 hrs by agar plating method (reference value: <1 no unit); type: functional
[10] = test system: Streptococcus mutans; test: Photodynamic inactivation of Streptococcus mutans ATCC 25175 assessed as reduction of log10 CFU at 10 uM incubated prior to irradiation with 150 j/cm'2 for 120 secs measured after 48 hrs by agar plating method (reference value: <1 no unit); type: functional
[11] = test system: Actinomyces naeslundii; test: Photodynamic inactivation of Actinomyces naeslundii T14V assessed as reduction of log10 CFU at 10 uM incubated prior to irradiation with 50 j/cm'2 for 40 secs measured after 48 hrs by agar plating method (reference value: <1 no unit); type: functional; summary of the method: as §2
[12] = test system: Streptococcus mutans; test: Photodynamic inactivation of Streptococcus mutans ATCC 25175 assessed as reduction of log10 CFU at 1 to 250 uM preincubated for 10 secs followed by irradiation with 50 j/cm'2 for 40 secs measured after 48 hrs by agar plating method; type: functional
[13] = test system: Actinomyces naeslundii; test: Photodynamic inactivation of Actinomyces naeslundii T14V assessed as reduction of log10 CFU at 5 uM incubated prior to irradiation with 25 j/cm'2 for 20 secs measured after 48 hrs by agar plating method (reference value: <1 no unit); type: functional; summary of the method: as §2
[14] = test system: Actinomyces naeslundii; test: Photodynamic inactivation of Actinomyces naeslundii T14V assessed as reduction of log10 CFU at 100 uM incubated prior to irradiation with 25 j/cm'2 for 20 secs measured after 48 hrs by agar plating method (reference value: <1 no unit); type: functional; summary of the method: as §2
[15] = test system: Aggregatibacter actinomycetemcomitans; test: Photodynamic inactivation of Aggregatibacter actinomycetemcomitans ATCC 43718 assessed as reduction of log10 CFU at 5 uM incubated prior to irradiation with 25 j/cm'2 for 20 secs measured after 48 hrs by agar plating method relative to control; type: functional, Y4; summary of the method: as §1
[16] = test system: Aggregatibacter actinomycetemcomitans; test: Photodynamic inactivation of Aggregatibacter actinomycetemcomitans ATCC 43718 assessed as reduction of log10 CFU at 5 uM incubated prior to irradiation with 150 j/cm'2 for 120 secs measured after 48 hrs by agar plating method relative to control; type: functional, Y4; summary of the method: as §1
[17] = test system: Actinomyces naeslundii; test: Photodynamic inactivation of Actinomyces naeslundii T14V assessed as reduction of log10 CFU at 10 uM incubated prior to irradiation with 25 j/cm'2 for 20 secs measured after 48 hrs by agar plating method (reference value: <1 no unit); type: functional; summary of the method: as §2
[18] = test system: Streptococcus mutans; test: Photodynamic inactivation of Streptococcus mutans ATCC 25175 assessed as reduction of log10 CFU at 100 uM incubated prior to irradiation with 25 j/cm'2 for 20 secs measured after 48 hrs by agar plating method (reference value: <1 no unit); type: functional
[19] = test system: Enterococcus faecalis; test: Toxicity in Enterococcus faecalis ATCC 29212 assessed as reduction of log10 CFU at 1 to 250 uM incubated for 10 secs under dark condition measured after 24 hrs by agar plating method; type: organism-based; details: in vivo
Summary of the method: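 Dark controls. Overnight BHI cultures (EF, SM, AN aerobic; AA anaerobic; 37 °C) were washed into PBS at 10^7–10^8 cells/mL. They were mixed 1:1 with photosensitizer at final 0–250 µM and incubated 10 s, 7.5 min or 15 min, then kept in the dark for 20, 40 or 120 s. Tenfold dilutions were plated: EF on Mueller-Hinton agar, aerobic 24 h; SM on BHI agar, aerobic 48 h; AN on blood agar, aerobic 48 h; AA on BHI agar, anaerobic 48 h; all at 37 °C. CFU were compared with untreated controls; medians of three independent experiments in triplicate.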

`O=C1C(C[n+]2ccccc2)=Cc2cccc3cccc1c23.[Cl-]` was tested, and the log10cfu [1] was >6, the log10cfu [2] was <3 and the Activity [3] was “Active”. For the same compound, the log10cfu [4] was <3, the log10cfu [5] was > 5 and the log10cfu [6] was >6. For the same compound, the log10cfu [7] was >6, the log10cfu [8] was <3 and the log10cfu [9] was <1. The log10cfu [10] was >6, the log10cfu [11] was > 5 and the Activity [12] was “Active”. For the same compound, the log10cfu [13] was <3, the log10cfu [14] was > 5 and the log10cfu [15] was <3. The log10cfu [16] was >6, the log10cfu [17] was > 5 and the log10cfu [18] was >6.
For `C[N+](C)(C)CC1=Cc2cccc3cccc(c23)C1=O.[Cl-]`, the Activity [3] was “Active”, the Activity [12] was “Active” and the Activity [19] was “Non-toxic”.
With `C[N+](C)(CCO)CC1=Cc2cccc3cccc(c23)C1=O.[Cl-]` the log10cfu [1] was >6, the log10cfu [2] was <1 and the log10cfu [4] was <1. The log10cfu [5] was > 5, the log10cfu [6] was > 3 and the log10cfu [7] was <3. The log10cfu [8] was <3, the log10cfu [9] was <1 and the log10cfu [10] was >6. For the same compound, the log10cfu [11] was <5, the log10cfu [13] was <1 and the log10cfu [14] was > 5. For the same compound, the log10cfu [15] was <3, the log10cfu [16] was >6 and the Activity [19] was “Non-toxic”. For the same compound, the log10cfu [17] was <3 and the log10cfu [18] was >6.
